Experimental data gathered from unrelated publications.
murD: UDP-N-acetylmuramoylalanine--D-glutamate ligase (murD, Escherichia coli K-12, UniProt P14900)
HDAC8: Histone deacetylase 8 (HDAC8, Homo sapiens, UniProt Q9BY41)
BRD4 BD1: Bromodomain-containing protein 4, BD1 (BRD4, Homo sapiens, UniProt O60885)
MAP3K4: Mitogen-activated protein kinase kinase kinase 4 (MAP3K4, Homo sapiens, UniProt Q9Y6R4)
KAT2B: Histone acetyltransferase KAT2B (KAT2B, Homo sapiens, UniProt Q92831)

| SMILES | target | read-out | action | method | tested at | measurement | result |
| --- | --- | --- | --- | --- | --- | --- | --- |
| O=[N+]([O-])c1cccc(S(=O)(=O)Oc2ccccc2C=NNS(=O)(=O)c2ccc3ccccc3c2)c1 | murD | enzyme activity | inhibitor | absorbance | 50 µM | remaining activity | 70% |
| CCCOc1ccc(OC)c(F)c1C(=O)c1ccc(C(=O)N[C@@H]2CNC[C@H]2NC(=O)c2ccc3[nH]ncc3c2)cc1 | cGMP-dependent protein kinase 1 (PRKG1, Homo sapiens, UniProt Q13976) | enzyme activity | inhibitor |  | 50 nM | remaining activity | 22% |
| CC[C@H](CC[C@@H](C)[C@H]1CC[C@H]2[C@@H]3CC=C4C[C@@H](O[C@@H]5O[C@H](CO)[C@@H](O)[C@H](O)[C@H]5O)CC[C@]4(C)[C@H]3CC[C@]12C)C(C)C | HDAC8 | enzyme activity | inhibitor |  | 10 µM | inhibition | -8.57% |
| Cn1nnc2ccc(NC(=O)c3cccc(C(=O)O)c3)cc21 | BRD4 BD1 | thermal stability |  | DSF | 100 µM | ΔTm | 2.8 °C |
| Nc1ncnc2occ(-c3ccc(NC(=O)Nc4cc(C(F)(F)F)ccc4F)cc3)c12 | MAP3K4 | cell-free assay | inhibitor |  | 20 µM | remaining signal | 1.6% |
| NS(=O)(=O)c1ccc(Nc2nc(-c3ccc(F)cc3)c3ccccc3n2)cc1 | BRD4 BD1 | binding |  | competition with immobilised ligand | 1 µM | remaining binding | 5% |
| CC(C)[C@@H]1NC(=O)[C@@H]2CCCN2C(=O)[C@H](Cc2ccccc2)NC(=O)CSC[C@@H](C(=O)N[C@@H](Cc2ccc(O)cc2)C(N)=O)NC(=O)[C@H](Cc2c[nH]c3ccccc23)NC(=O)[C@H](CCCCN)NC(=O)[C@H](Cc2ccccc2)N(C)C(=O)[C@H](Cc2ccccc2)NC1=O | BRD4 BD1 | thermal stability |  | DSF | 50 µM | ΔTm | -0.52 °C |
| N#Cc1ccc(COc2ccccc2C=NNS(=O)(=O)c2ccccc2[N+](=O)[O-])cc1 | murD | enzyme activity | inhibitor | absorbance | 100 µM | remaining activity | 86% |
| C[S+]([O-])c1ccc(-c2nc(-c3ccncc3)c(-c3ccc(F)cc3)[nH]2)cc1 (centres unmarked) | Bromodomain-containing protein 4, BD2 (BRD4, Homo sapiens, UniProt O60885) | thermal stability |  | DSF | 10 µM | ΔTm | 1.67 °C |
| O=C(Cc1ccc2c(c1)OCO2)Oc1ccccc1C=NNS(=O)(=O)c1ccc2ccccc2c1 | murD | enzyme activity | inhibitor | absorbance | 100 µM | remaining activity | 49% |
| Cc1cc2c(cc1N1C(=O)c3cccc4c(Cl)ccc(c34)C1=O)n(C)c(=O)n2C | KAT2B | thermal stability |  | DSF | 10 µM | ΔTm | 0.5 °C |
| N#Cc1ccc(COc2ccccc2C=NNS(=O)(=O)c2cccc([N+](=O)[O-])c2)cc1 | murD | enzyme activity | inhibitor | absorbance | 100 µM | remaining activity | 74% |
| Cc1ccc(C(=O)Nc2ccc(CN3CCN(C)CC3)c(C(F)(F)F)c2)cc1C#Cc1cnc2cccnn12 | MAP3K4 | enzyme activity | inhibitor |  | 23.5 nM | remaining activity | 95% |
| Cc1cnc(Nc2ccc(OCCN3CCCC3)cc2)nc1Nc1cccc(S(=O)(=O)NC(C)(C)C)c1 | Tyrosine-protein kinase BAZ1B (BAZ1B, Homo sapiens, UniProt Q9UIG0) | thermal stability |  | DSF | 10 µM | ΔTm | -0.02 °C |
| O=c1c(O)c(-c2ccc(O)c(O)c2)oc2cc(O)cc(O)c12 | HDAC8 | enzyme activity | inhibitor |  | 10 µM | inhibition | 68% |
| Oc1ccc(-c2nc(-c3ccncc3)c(-c3ccc(F)cc3)[nH]2)cc1 | KAT2B | thermal stability |  | DSF | 10 µM | ΔTm | -0.19 °C |
| O=C(Nc1ccc(C=NNS(=O)(=O)c2ccc3ccccc3c2)cc1)c1cc([N+](=O)[O-])cc([N+](=O)[O-])c1 | murD | enzyme activity | inhibitor | absorbance | 100 µM | remaining activity | 78% |
